According to ChEMBL document CHEMBL1811759, “Synthesis and topoisomerase I inhibitory activity of a novel diazaindeno[2,1-b]phenanthrene analogue of Lamellarin D” (Bioorg Med Chem, 2011):
Activity calls are given as the source filed them. No cut-off for these calls is given here.

Columns and labels:
[1] = target: T1, DNA topoisomerase 1 (Homo sapiens) (UniProt P11387); assay: Stimulation of human recombinant DNA topoisomerase 1-mediated 751-bp BamHI-EcoRV fragment of SV40 DNA cleavage at 1 to 50 uM after 30 mins by polyacrylamide gel-electrophoresis
T1 sequence (whole entry): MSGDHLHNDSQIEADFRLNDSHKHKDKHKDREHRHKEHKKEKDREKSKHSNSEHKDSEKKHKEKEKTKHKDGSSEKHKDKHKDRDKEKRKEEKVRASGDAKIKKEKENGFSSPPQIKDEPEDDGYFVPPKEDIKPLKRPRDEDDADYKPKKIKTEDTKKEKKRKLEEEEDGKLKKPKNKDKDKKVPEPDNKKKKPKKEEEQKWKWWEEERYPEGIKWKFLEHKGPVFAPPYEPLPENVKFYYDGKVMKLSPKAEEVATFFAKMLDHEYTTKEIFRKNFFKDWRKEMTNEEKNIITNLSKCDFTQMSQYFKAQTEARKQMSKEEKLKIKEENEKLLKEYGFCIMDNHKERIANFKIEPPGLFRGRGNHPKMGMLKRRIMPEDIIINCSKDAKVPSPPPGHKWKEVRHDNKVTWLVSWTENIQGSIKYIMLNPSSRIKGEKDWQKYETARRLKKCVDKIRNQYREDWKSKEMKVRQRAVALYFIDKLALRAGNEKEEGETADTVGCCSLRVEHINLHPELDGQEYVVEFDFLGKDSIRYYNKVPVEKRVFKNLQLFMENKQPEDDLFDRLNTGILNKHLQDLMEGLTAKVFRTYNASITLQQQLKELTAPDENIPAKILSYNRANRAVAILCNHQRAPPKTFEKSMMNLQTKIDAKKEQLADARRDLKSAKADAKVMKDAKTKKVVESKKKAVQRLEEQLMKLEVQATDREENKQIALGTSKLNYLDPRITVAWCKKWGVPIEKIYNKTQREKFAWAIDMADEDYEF
How it was run: (§1)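 Gel-purified 751-bp BamHI–EcoRV SV40 DNA fragment, uniquely 3'-end labeled (10,000 cpm/sample), incubated with full-length human recombinant topoisomerase I in 10 mM Tris–HCl pH 7.6, 150 mM KCl, 5 mM MgCl2, 0.1 mM DTT, 30 min, 37 °C. Stopped with 0.5% SDS plus 0.3 mg/mL proteinase K (45 min, 42 °C); products resolved on denaturing 8% polyacrylamide/TBE gel.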

NCI-H460 [2] = assay: Antiproliferative activity against human NCI-H460 cells after 1 hr by coulter counter analysis; assay type: functional, cell-based; settings: NCI-H460, 1 h
How it was run: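 NCI-H460 NSCLC cells in RPMI-1640 + 10% foetal calf serum; log-phase cells seeded in duplicate, drug added 24 h after seeding for 1 h, then counted (Coulter counter) 72 h later. IC50 = concentration giving 50% decrease in cell growth vs untreated control.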

NCI-H460 [3] = assay: Antiproliferative activity against human NCI-H460 cells after 72 hrs by coulter counter analysis; assay type: functional, cell-based; settings: NCI-H460, 72 h
How it was run: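 NCI-H460 cells grown in RPMI-1640 with 10% foetal calf serum; log-phase cells seeded in duplicate, exposed 24 h post-seeding for 72 h continuously, counted by Coulter counter at end of exposure. IC50 taken as concentration halving cell growth relative to untreated control.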

[4] = target: T1, DNA topoisomerase 1 (Homo sapiens); assay: Stimulation of human recombinant DNA topoisomerase 1-mediated 751-bp BamHI-EcoRV fragment of SV40 DNA cleavage at 100 uM after 30 mins by polyacrylamide gel-electrophoresis; how it was run: as §1

Row | Activity [1] | Activity [4] | SMILES | IC50 (NCI-H460 [2]) | IC50 (NCI-H460 [3])
1 | Active | – | CCc1c2c(nc3ccc(O)cc13)-c1cc3c(c(=O)n1C2)COC(=O)[C@]3(O)CC | – | –
2 | – | – | CC[C@@]1(O)C(=O)OCc2c1cc1n(c2=O)Cc2cc3c(CN(C)C)c(O)ccc3nc2-1 [TOPOTECAN] | 1.75 µM | 0.016 µM
3 | inactive | – | COc1cc(-c2[nH]c(=O)c3[nH]c4cc(O)c(OC)cc4c3c2-c2ccc(O)c(OC)c2)ccc1O | 60.8 µM | –
4 | – | – | COc1cc(-c2[nH]c(=O)c3[nH]c4cc(OC)c(O)cc4c3c2-c2ccc(O)c(OC)c2)ccc1O | 60.8 µM | –
5 | inactive | – | COc1cc(-c2[nH]c(=O)c3c(c2-c2ccc(O)c(OC)c2)c2cc(OC)c(O)cc2n3Cc2ccccc2)ccc1O | 119 µM | –
6 | – | Active | COc1cc(-c2c3n(c(=O)c4c2c2cc(OC)c(O)cc2n4C)COc2cc(O)c(OC)cc2-3)ccc1O | 4.02 µM | 0.35 µM
7 | – | – | COc1cc(-c2[nH]c(=O)c3c(c2-c2ccc(O)c(OC)c2)c2ccccc2n3C)ccc1O | 60.8 µM | –
8 | – | – | Cn1c2ccccc2c2cc3n(c(=O)c21)COc1ccccc1-3 | 118 µM | –
9 | – | – | COc1cc(-c2[nH]c(=O)c3c(c2-c2ccc(OC(C)C)c(OC)c2)c2ccccc2n3C)ccc1OC(C)C | 60.8 µM | –
10 | inactive | – | COc1cc2c3c(-c4ccc(OC(C)C)c(OC)c4)c(-c4ccc(OC(C)C)c(OC)c4)[nH]c(=O)c3n(Cc3ccccc3)c2cc1OCc1ccccc1 | > 150 µM | –

Row | SMILES | Activity [1] | Activity [4] | IC50 (NCI-H460 [2]) | IC50 (NCI-H460 [3])
11 | COc1cc(-c2c3c4cc(OC)c(O)cc4oc(=O)c3n3ccc4cc(O)c(OC)cc4c23)ccc1O [LAMELLARIN D] | Active | – | 0.066 µM | 0.003 µM
